Data: article PMC10629916 (Journal of Food and Drug Analysis, 2023)

Assays:
[1] = Stability test of the 2 analytes in rat plasma; assay type: in vitro ADME
Summary of the method: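 Rat plasma QC samples at low, middle and high levels were assayed in triplicate. They were MeOH-precipitated (1:3), spun at 4500 rpm and 4 °C for 10 min, dried and redissolved in MeOH. The processed samples were held in the autosampler for 12 h and then quantified by UPLC-MS/MS against oxacillin internal standard. Samples counted as stable if bias was within ±15% of nominal.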

[2] = assay type: in vivo, Male Wistar Rats; conditions: male, Wistar, rat, plasma, po, 800 mg/kg
Summary of the method: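 Male Wistar rats (200–250 g) dosed orally with the prescription extract at 800 mg/kg. Plasma was stored at −80 °C, then precipitated with MeOH (1:3). Analysis was by UPLC-MS/MS MRM with oxacillin as internal standard. Parameters came from noncompartmental analysis, reported as mean ± SD.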

[3] = Normal temperature (auto-sampler 12 h), nominal conc 15.62 ng/mL
[4] = Normal temperature (auto-sampler 12 h), nominal conc 31.25 ng/mL
[5] = −80 (storage at −80 °C), nominal conc 15.62 ng/mL
[6] = −80 (storage at −80 °C), nominal conc 31.25 ng/mL
[7] = −80 FT (three freeze–thaw cycles), nominal conc 15.62 ng/mL
[8] = −80 FT (three freeze–thaw cycles), nominal conc 31.25 ng/mL

Accuracy (RE, %) [1, 3]: 11.32%
Observed [1, 3]: 17.94 ± 0.15
Accuracy (RE, %) [1, 4]: −2.84%
Observed [1, 4]: 31.04 ± 0.22
Accuracy (RE, %) ([1]; −80 (storage at −80 °C), nominal conc 0.48 ng/mL): −1.48%
Accuracy (RE, %) [1, 5]: 9.87%
Observed [1, 5]: 17.94 ± 0.15
Accuracy (RE, %) [1, 6]: −3.53%
Observed [1, 6]: 31.04 ± 0.22
Accuracy (RE, %) ([1]; −80 FT (three freeze–thaw cycles), nominal conc 0.48 ng/mL): −3.82%
Accuracy (RE, %) [1, 7]: 12.58%
Observed [1, 7]: 17.94 ± 0.15
Accuracy (RE, %) [1, 8]: −3.1%
Observed [1, 8]: 31.04 ± 0.22
AUC(0-inf) [2]: 20.2 ± 11.9 ng·h/mL
AUC(0-t) [2]: 11 ± 5.91 ng·h/mL
Cmax [2]: 3.29 ± 1.63 ng/mL
MRT inf [2]: 8.22 ± 2.65 h
Tmax [2]: 1.01 ± 1.22 h
half-life [2]: 4.76 ± 1.76 h
SMILES: C[C@@H]1O[C@@H](OC[C@H]2O[C@@H](Oc3cc(O)c4c(c3)O[C@H](c3ccc(O)cc3)CC4=O)[C@H](O)[C@@H](O)[C@@H]2O)[C@H](O)[C@H](O)[C@H]1O [Narirutin]
